Tests used:
CYP2C9 = CYP2C9 (Homo sapiens, UniProt P11712); assay: Reversible inhibition of CYP2C9 in human liver microsomes using tolbutamide as substrate at 10 uM incubated for 10 mins by LC/MS/MS analysis relative to control; format: ADME, Microsome; conditions: probe tolbutamide
Method in brief: (§1)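 Human liver microsomes at 0.1 mg/mL incubated 10 min at 37 °C with isoform-specific substrate and 10 µM test compound. Pairs: 1A2 tacrine/1-hydroxytacrine; 2C8 paclitaxel/6α-hydroxypaclitaxel; 2C9 tolbutamide/4-hydroxytolbutamide; 2D6 dextromethorphan/dextrorphan; 3A4 midazolam/1'-hydroxymidazolam. Stopped with acetonitrile/water; metabolite measured by LC/MS/MS.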

[1] = Volume of distribution at steady state in mouse at 0.1 mg/kg, iv administered as cassette dose by LC/MS/MS analysis; format: ADME, organism-based; conditions: in vivo, read-out: Vdss
Method in brief: (§2)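 Non-fasted mice dosed by cassette, iv 0.1 mg/kg or po 1 mg/kg suspended in 0.5% methylcellulose aqueous solution; plasma obtained from blood by centrifugation, deproteinized with acetonitrile, and compound concentrations measured by LC/MS/MS.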

CYP1A2 = target: T1, CYP1A2 (Homo sapiens, UniProt P05177); assay: Reversible inhibition of CYP1A2 in human liver microsomes using tacrine as substrate at 10 uM incubated for 10 mins by LC/MS/MS analysis relative to control; format: ADME, Microsome; conditions: probe tacrine; method in brief: as §1
T1 sequence (P05177 whole entry): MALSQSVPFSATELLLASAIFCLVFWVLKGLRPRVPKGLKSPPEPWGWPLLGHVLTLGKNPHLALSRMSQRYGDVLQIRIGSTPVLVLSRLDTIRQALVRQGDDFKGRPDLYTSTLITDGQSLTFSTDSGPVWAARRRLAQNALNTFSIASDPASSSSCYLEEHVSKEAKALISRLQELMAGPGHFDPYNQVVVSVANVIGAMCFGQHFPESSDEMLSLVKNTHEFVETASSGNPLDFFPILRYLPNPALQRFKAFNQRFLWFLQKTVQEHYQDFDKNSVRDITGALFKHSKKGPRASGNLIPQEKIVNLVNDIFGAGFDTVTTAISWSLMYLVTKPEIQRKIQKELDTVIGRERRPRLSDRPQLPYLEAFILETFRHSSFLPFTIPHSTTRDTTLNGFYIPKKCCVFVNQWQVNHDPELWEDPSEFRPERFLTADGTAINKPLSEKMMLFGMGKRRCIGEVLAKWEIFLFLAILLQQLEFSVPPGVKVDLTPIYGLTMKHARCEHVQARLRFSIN

[2] = Permeability of compound at pH 7.4 by PAMPA assay; format: ADME; conditions: read-out: permeability
Method in brief: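 Passive permeability measured by PAMPA at pH 7.4.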

Mus musculus = assay: In vivo inhibition of MGAT2 in olive oil-induced C57BL/6J mouse model of hypertriglyceridemia assessed as reduction in plasma chylomicron triglyceride level preadministered orally with compound for 6 hrs followed by Pluronic F127 addition for 30 mins and further treated with olive oil for 4 hrs by automatic analyzer; format: functional; conditions: dose 0.3-3 mg/kg, route po, time 10.5 hrs
Method in brief: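 Male C57BL/6J mice (20–25 g) fasted overnight and dosed orally at 0.3, 1 or 3 mg/kg. Olive oil (8 mL/kg po) or water given 6 h later, with Pluronic F127 500 mg/kg i.p. 30 min before oil. Tail-vein plasma taken at 0, 2 and 4 h and TG measured by automatic analyzer. CM/TG = oil-group TG minus water-group TG; AUC over 4 h; n = 5, mean ± SD; Williams' test vs vehicle.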

CYP3A4 = CYP3A4 (Homo sapiens, UniProt P08684); assay: Reversible inhibition of CYP3A4 in human liver microsomes using midazolam as substrate at 10 uM incubated for 10 mins by LC/MS/MS analysis relative to control; format: ADME, Microsome; conditions: probe midazolam; method in brief: as §1
Sequence of CYP3A4 (P08684 whole entry): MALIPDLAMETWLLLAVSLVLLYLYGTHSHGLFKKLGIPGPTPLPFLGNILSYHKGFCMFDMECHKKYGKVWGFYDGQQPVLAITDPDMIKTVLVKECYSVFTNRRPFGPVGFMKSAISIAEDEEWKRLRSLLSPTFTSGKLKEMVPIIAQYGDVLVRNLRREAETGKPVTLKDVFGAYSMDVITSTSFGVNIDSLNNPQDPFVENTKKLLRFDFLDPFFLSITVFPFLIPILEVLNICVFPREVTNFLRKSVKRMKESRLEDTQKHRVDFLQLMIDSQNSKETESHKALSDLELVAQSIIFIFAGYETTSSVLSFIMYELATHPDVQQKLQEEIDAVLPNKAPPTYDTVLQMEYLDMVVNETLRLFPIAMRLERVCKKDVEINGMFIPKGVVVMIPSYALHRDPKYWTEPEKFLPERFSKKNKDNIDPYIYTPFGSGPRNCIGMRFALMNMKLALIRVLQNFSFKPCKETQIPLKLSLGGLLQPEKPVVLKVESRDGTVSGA

CYP2C8 = target: T2, CYP2C8 (Homo sapiens, UniProt P10632); assay: Reversible inhibition of CYP2C8 in human liver microsomes using paclitaxel as substrate at 10 uM incubated for 10 mins by LC/MS/MS analysis relative to control; format: ADME, Microsome; conditions: probe paclitaxel; method in brief: as §1
T2 sequence (P10632 whole entry): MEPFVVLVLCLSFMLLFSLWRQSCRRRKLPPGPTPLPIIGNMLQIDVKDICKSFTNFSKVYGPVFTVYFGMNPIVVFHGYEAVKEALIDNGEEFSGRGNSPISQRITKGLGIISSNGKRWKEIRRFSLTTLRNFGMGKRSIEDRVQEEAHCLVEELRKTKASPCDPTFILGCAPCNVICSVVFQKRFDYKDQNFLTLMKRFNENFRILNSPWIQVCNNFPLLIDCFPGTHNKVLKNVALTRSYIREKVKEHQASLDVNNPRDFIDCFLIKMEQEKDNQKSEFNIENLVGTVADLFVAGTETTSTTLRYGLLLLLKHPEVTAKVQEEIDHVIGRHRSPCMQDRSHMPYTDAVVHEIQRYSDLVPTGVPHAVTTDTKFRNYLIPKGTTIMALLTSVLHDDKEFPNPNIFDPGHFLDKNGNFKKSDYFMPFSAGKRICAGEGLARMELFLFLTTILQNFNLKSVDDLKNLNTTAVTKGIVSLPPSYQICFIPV

[3] = target: T3, Diacylglycerol O-acyltransferase 1 (Homo sapiens, UniProt O75907); assay: Inhibition of N-terminal FLAG-tagged full-length human DGAT1 expressed in recombinant baculovirus infected Sf21 cells using [1-14C]-oleoyl-CoA and 1,2-dioleoyl-glycerol as substrate incubated for 40 mins by TLC analysis
T3 sequence (O75907 whole entry): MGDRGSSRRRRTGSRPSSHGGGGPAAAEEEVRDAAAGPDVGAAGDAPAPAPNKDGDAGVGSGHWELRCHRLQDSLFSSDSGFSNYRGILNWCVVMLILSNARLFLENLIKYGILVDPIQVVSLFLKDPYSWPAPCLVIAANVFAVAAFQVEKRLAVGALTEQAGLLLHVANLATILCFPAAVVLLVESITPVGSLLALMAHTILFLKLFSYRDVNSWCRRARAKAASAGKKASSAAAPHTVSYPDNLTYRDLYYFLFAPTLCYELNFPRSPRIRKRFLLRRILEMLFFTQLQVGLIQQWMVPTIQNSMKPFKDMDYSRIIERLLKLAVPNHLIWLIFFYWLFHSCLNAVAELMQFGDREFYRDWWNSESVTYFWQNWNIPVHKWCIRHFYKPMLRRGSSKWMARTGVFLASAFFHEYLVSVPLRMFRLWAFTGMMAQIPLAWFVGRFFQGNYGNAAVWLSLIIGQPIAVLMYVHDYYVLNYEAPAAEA
Method in brief: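 Membranes from baculovirus-infected Sf-21 cells, each enzyme at 30 µg/mL, incubated with 5 µM [1-14C]-oleoyl-CoA and 40 µM 1,2-dioleoyl-glycerol for 40 min at 32 °C. Lipids extracted by modified Bligh & Dyer, resolved on silica TLC, and radioactivity incorporated into lipids quantified.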

[4] = MRT in mouse at 1 mg/kg, po administered as cassette dose by LC/MS/MS analysis; format: ADME, organism-based; conditions: in vivo; method in brief: as §2

Sequence of CYP2C9 (P11712 whole entry, canonical isoform): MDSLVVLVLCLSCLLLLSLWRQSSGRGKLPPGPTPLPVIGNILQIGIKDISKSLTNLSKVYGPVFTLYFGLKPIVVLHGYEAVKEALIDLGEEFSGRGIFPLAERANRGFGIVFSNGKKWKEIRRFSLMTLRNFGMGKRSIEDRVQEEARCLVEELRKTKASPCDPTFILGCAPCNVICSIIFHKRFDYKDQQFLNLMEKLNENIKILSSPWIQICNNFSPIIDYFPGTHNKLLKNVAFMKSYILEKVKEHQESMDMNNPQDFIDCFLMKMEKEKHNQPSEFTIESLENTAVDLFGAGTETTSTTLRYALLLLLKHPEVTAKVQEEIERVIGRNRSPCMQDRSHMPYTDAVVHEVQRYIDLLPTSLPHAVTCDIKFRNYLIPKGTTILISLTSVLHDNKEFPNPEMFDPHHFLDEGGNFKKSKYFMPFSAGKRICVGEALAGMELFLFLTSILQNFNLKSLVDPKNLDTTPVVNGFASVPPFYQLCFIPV

inhibition at 10 min, 10 µM (CYP2C9): 17% | Vd [1]: 0.539 L/kg | inhibition at 10 min, 10 µM (CYP1A2): < 10% | Papp [2]: 16.6 ×10⁻⁶ cm/s | inhibition at 10 min, 10 µM (CYP3A4): < 10% | inhibition at 10 min, 10 µM (CYP2C8): 32% | IC50 [3]: > 10 µM | MRT [4]: 3.3 h
Compound: Cn1nc(C(F)(F)F)cc1-c1cnc(N2CCc3cc(S(=O)(=O)Nc4c(F)cc(Cl)cc4F)cc(N4CCCC4=O)c32)nc1 [TP-020]
inhibition (Mus musculus): Dose-Dependent Effect
